Experimental data as given in ChEMBL document CHEMBL4689842, “EUbOPEN Chemogenomics Library wave 1” (2021).
Where “and” joins values, the source holds several entries; their conditions need not be identical. Identical values can stand only once.

Tested on: Fibroblast
Experiment: Multiplex assay against human fibroblast
Format: toxicity, cell-based
How it was run: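 At seeding, live cells were stained with Hoechst33342, BioTracker Green Microtubule Cytoskeleton Dye, MitoTracker Red and Annexin V Alexa Fluor 680. After compound addition they were imaged on a CQ1 microscope at 37°C and 5% CO2, and CellPathfinder machine-learning gating sorted them into Hoechst high-intensity objects or normal cells, with normal cells further split into healthy, pyknosed or fragmented nuclei and pyknosed cells into mitotic or apoptotic. Tubulin, mitochondrial-mass and membrane-permeability phenotypes are given as per cents of cells with healthy nuclei.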

[1] = 12 h, 1 µM, compound concentration 1 uM, replicate 1
[2] = 12 h, 1 µM, compound concentration 1 uM, replicate 2
[3] = 12 h, 10 µM, compound concentration 10 uM, replicate 1
[4] = 12 h, 10 µM, compound concentration 10 uM, replicate 2
[5] = 24 h, 1 µM, compound concentration 1 uM, replicate 1
[6] = 24 h, 1 µM, compound concentration 1 uM, replicate 2
[7] = 24 h, 10 µM, compound concentration 10 uM, replicate 1
[8] = 24 h, 10 µM, compound concentration 10 uM, replicate 2
[9] = 48 h, 1 µM, compound concentration 1 uM, replicate 1
[10] = 48 h, 1 µM, compound concentration 1 uM, replicate 2
[11] = 48 h, 10 µM, compound concentration 10 uM, replicate 1
[12] = 48 h, 10 µM, compound concentration 10 uM, replicate 2

SMILES: Cc1cc(C)cc(-c2cnc3cc(Cl)c(-c4cccc(O)c4)cc3c2OCCCN)c1
- Population Apoptotic (%) [1]: 44%
- Population Fragmented Nuclei (%) [1]: 38%
- Population Healthy Nuclei (%) [1]: 26%
- Population Hoechst High Intensity Objects (%) [1]: 16%
- Population Membrane Permeable-Phenotype (%) [1]: 38%
- Population Mitochondria Different-Phenotype (%) [1]: 30%
- Population Mitotic Cells (%) [1]: 55%
- Population Normal (%) [1]: 83%
- Population Pyknosed Nuclei (%) [1]: 36%
- Population Tubulin-Different-Phenotype (%) [1]: 61%
- Total Cell Count [1]: 60
- Population Fragmented Nuclei (%) [2]: 11%
- Population Healthy Nuclei (%) [2]: 72%
- Population Hoechst High Intensity Objects (%) [2]: 10%
- Population Membrane Permeable-Phenotype (%) [2]: 2%
- Population Mitochondria Different-Phenotype (%) [2]: 82%
- Population Normal (%) [2]: 90%
- Population Pyknosed Nuclei (%) [2]: 16%
- Population Tubulin-Different-Phenotype (%) [2]: 56%
- Total Cell Count [2]: 68
- Population Apoptotic (%) [3]: 33%
- Population Fragmented Nuclei (%) [3]: 31%
- Population Healthy Nuclei (%) [3]: 10%
- Population Hoechst High Intensity Objects (%) [3]: 11%
- Population Membrane Permeable-Phenotype (%) [3]: 53%
- Population Mitochondria Different-Phenotype (%) [3]: 7%
- Population Mitotic Cells (%) [3]: 66%
- Population Normal (%) [3]: 88%
- Population Pyknosed Nuclei (%) [3]: 57%
- Population Tubulin-Different-Phenotype (%) [3]: 100%
- Total Cell Count [3]: 135
- Population Apoptotic (%) [4]: 70%
- Population Fragmented Nuclei (%) [4]: 16%
- Population Healthy Nuclei (%) [4]: 32%
- Population Hoechst High Intensity Objects (%) [4]: 8%
- Population Membrane Permeable-Phenotype (%) [4]: 90%
- Population Mitochondria Different-Phenotype (%) [4]: 95%
- Population Mitotic Cells (%) [4]: 29%
- Population Normal (%) [4]: 91%
- Population Pyknosed Nuclei (%) [4]: 50%
- Total Cell Count [4]: 60
- Population Apoptotic (%) [5]: 40%
- Population Fragmented Nuclei (%) [5]: 54%
- Population Healthy Nuclei (%) [5]: 22%
- Population Hoechst High Intensity Objects (%) [5]: 21%
- Population Membrane Permeable-Phenotype (%) [5]: 10%
- Population Mitochondria Different-Phenotype (%) [5]: 10%
- Population Mitotic Cells (%) [5]: 60%
- Population Normal (%) [5]: 78%
- Population Pyknosed Nuclei (%) [5]: 22%
- Population Tubulin-Different-Phenotype (%) [5]: 20%
- Total Cell Count [5]: 56
- Population Apoptotic (%) [6]: 62%
- Population Fragmented Nuclei (%) [6]: 11%
- Population Healthy Nuclei (%) [6]: 75%
- Population Hoechst High Intensity Objects (%) [6]: 3%
- Population Membrane Permeable-Phenotype (%) [6]: 2%
- Population Mitochondria Different-Phenotype (%) [6]: 78%
- Population Mitotic Cells (%) [6]: 37%
- Population Normal (%) [6]: 96%
- Population Pyknosed Nuclei (%) [6]: 13%
- Population Tubulin-Different-Phenotype (%) [6]: 28%
- Total Cell Count [6]: 66
- Population Apoptotic (%) [7]: 38%
- Population Fragmented Nuclei (%) [7]: 28%
- Population Healthy Nuclei (%) [7]: 16%
- Population Hoechst High Intensity Objects (%) [7]: 12%
- Population Membrane Permeable-Phenotype (%) [7]: 54%
- Population Mitochondria Different-Phenotype (%) [7]: 4%
- Population Mitotic Cells (%) [7]: 61%
- Population Normal (%) [7]: 87%
- Population Pyknosed Nuclei (%) [7]: 54%
- Population Tubulin-Different-Phenotype (%) [7]: 90%
- Total Cell Count [7]: 149
- Population Apoptotic (%) [8]: 93%
- Population Fragmented Nuclei (%) [8]: 24%
- Population Healthy Nuclei (%) [8]: 3%
- Population Hoechst High Intensity Objects (%) [8]: 7%
- Population Membrane Permeable-Phenotype (%) [8]: 50%
- Population Mitochondria Different-Phenotype (%) [8]: 50%
- Population Mitotic Cells (%) [8]: 6%
- Population Normal (%) [8]: 92%
- Population Pyknosed Nuclei (%) [8]: 72%
- Population Tubulin-Different-Phenotype (%) [8]: 50%
- Total Cell Count [8]: 63
- Population Apoptotic (%) [9]: 64%
- Population Fragmented Nuclei (%) [9]: 37%
- Population Healthy Nuclei (%) [9]: 33%
- Population Hoechst High Intensity Objects (%) [9]: 20%
- Population Membrane Permeable-Phenotype (%) [9]: 37%
- Population Mitochondria Different-Phenotype (%) [9]: 37%
- Population Mitotic Cells (%) [9]: 35%
- Population Normal (%) [9]: 80%
- Population Pyknosed Nuclei (%) [9]: 29%
- Population Tubulin-Different-Phenotype (%) [9]: 56%
- Total Cell Count [9]: 60
- Population Apoptotic (%) [10]: 75%
- Population Fragmented Nuclei (%) [10]: 41%
- Population Healthy Nuclei (%) [10]: 54%
- Population Hoechst High Intensity Objects (%) [10]: 17%
- Population Membrane Permeable-Phenotype (%) [10]: 22%
- Population Mitochondria Different-Phenotype (%) [10]: 9%
- Population Mitotic Cells (%) [10]: 25%
- Population Normal (%) [10]: 82%
- Population Pyknosed Nuclei (%) [10]: 4%
- Population Tubulin-Different-Phenotype (%) [10]: 62%
- Total Cell Count [10]: 117
- Population Apoptotic (%) [11]: 56%
- Population Fragmented Nuclei (%) [11]: 45%
- Population Healthy Nuclei (%) [11]: 28%
- Population Hoechst High Intensity Objects (%) [11]: 39%
- Population Membrane Permeable-Phenotype (%) [11]: 37%
- Population Mitochondria Different-Phenotype (%) [11]: 7%
- Population Mitotic Cells (%) [11]: 44%
- Population Normal (%) [11]: 60%
- Population Pyknosed Nuclei (%) [11]: 26%
- Population Tubulin-Different-Phenotype (%) [11]: 81%
- Total Cell Count [11]: 157
- Population Apoptotic (%) [12]: 93%
- Population Fragmented Nuclei (%) [12]: 39%
- Population Healthy Nuclei (%) [12]: 43%
- Population Hoechst High Intensity Objects (%) [12]: 31%
- Population Membrane Permeable-Phenotype (%) [12]: 12%
- Population Mitochondria Different-Phenotype (%) [12]: 82%
- Population Mitotic Cells (%) [12]: 6%
- Population Normal (%) [12]: 68%
- Population Pyknosed Nuclei (%) [12]: 16%
- Population Tubulin-Different-Phenotype (%) [12]: 92%
- Total Cell Count [12]: 129

SMILES: CCOCCn1cc(C(=O)Nc2ccc(-n3nc(-c4cccnc4)cc3C(F)(F)F)cn2)ccc1=O [BI 1935]
- Population Apoptotic (%) [3]: 85% and 52% and 61%
- Population Fragmented Nuclei (%) [3]: 25% and 26% and 24%
- Population Healthy Nuclei (%) [3]: 45% and 60% and 58%
- Population Hoechst High Intensity Objects (%) [3]: 20% and 11% and 13%
- Population Membrane Permeable-Phenotype (%) [3]: 9% and 15% and 6%
- Population Normal (%) [3]: 79% and 88% and 86%
- Population Pyknosed Nuclei (%) [3]: 29% and 13% and 17%
- Population Apoptotic (%) [4]: 100% and 42% and 47%
- Population Membrane Permeable-Phenotype (%) [4]: 23% and 14% and 8%
- Population Normal (%) [4]: 62% and 60% and 92%
- Population Tubulin-Different-Phenotype (%) [4]: 23% and 57% and 64%
- Total Cell Count [4]: 78 and 61 and 79
- Population Apoptotic (%) [7]: 60% and 72% and 64%
- Population Fragmented Nuclei (%) [7]: 35% and 25% and 24%
- Population Healthy Nuclei (%) [7]: 50% and 61% and 62%
- Population Hoechst High Intensity Objects (%) [7]: 21% and 14% and 16%
- Population Membrane Permeable-Phenotype (%) [7]: 8% and 4%
- Population Mitotic Cells (%) [7]: 40% and 27% and 36%
- Population Normal (%) [7]: 78% and 85% and 83%
- Population Pyknosed Nuclei (%) [7]: 14% and 13% and 12%
- Population Apoptotic (%) [8]: 33% and 28% and 40%
- Population Healthy Nuclei (%) [8]: 44% and 25% and 66%
- Population Mitotic Cells (%) [8]: 66% and 71% and 60%
- Population Normal (%) [8]: 60% and 91%
- Population Tubulin-Different-Phenotype (%) [8]: 20% and 55% and 44%
- Total Cell Count [8]: 74 and 58 and 92
- Population Apoptotic (%) [11]: 55%
- Population Fragmented Nuclei (%) [11]: 44%
- Population Healthy Nuclei (%) [11]: 42%
- Population Hoechst High Intensity Objects (%) [11]: 22%
- Population Membrane Permeable-Phenotype (%) [11]: 0%
- Population Mitochondria Different-Phenotype (%) [11]: 40%
- Population Mitotic Cells (%) [11]: 44%
- Population Normal (%) [11]: 77%
- Population Pyknosed Nuclei (%) [11]: 12%
- Population Tubulin-Different-Phenotype (%) [11]: 86%
- Total Cell Count [11]: 90
- Population Apoptotic (%) [12]: 0%
- Population Fragmented Nuclei (%) [12]: 28%
- Population Healthy Nuclei (%) [12]: 71%
- Population Hoechst High Intensity Objects (%) [12]: 9%
- Population Membrane Permeable-Phenotype (%) [12]: 11%
- Population Mitochondria Different-Phenotype (%) [12]: 3%
- Population Mitotic Cells (%) [12]: 0%
- Population Normal (%) [12]: 90%
- Population Pyknosed Nuclei (%) [12]: 0%
- Population Tubulin-Different-Phenotype (%) [12]: 70%
- Total Cell Count [12]: 42
